Hits are enriched below; roughly 2.3% of the tested compounds scored in any of these assays.
Mcl1-Bid inh: Mcl-1/Bid binding inhibitors, primary screen, biochemical, TR-FRET, 1536-well | TR-FRET Mcl-1/Bid-Dy647 peptide binding | 220,000 tested, 0.97% active | inhibition, % at 21.7 µM | AID 1021, 2008 | Induced myeloid leukemia cell differentiation protein Mcl-1 (Homo sapiens), Q07820;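 active = compounds that cut the binding signal by more than half at the single screening dose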;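 also: His-tagged Mcl-1 with europium anti-His antibody binding Bid BH3 peptide; 0% = Mcl-1 plus peptide wells and 100% = peptide-only wells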
Target sequence (Q07820 whole entry, looked up): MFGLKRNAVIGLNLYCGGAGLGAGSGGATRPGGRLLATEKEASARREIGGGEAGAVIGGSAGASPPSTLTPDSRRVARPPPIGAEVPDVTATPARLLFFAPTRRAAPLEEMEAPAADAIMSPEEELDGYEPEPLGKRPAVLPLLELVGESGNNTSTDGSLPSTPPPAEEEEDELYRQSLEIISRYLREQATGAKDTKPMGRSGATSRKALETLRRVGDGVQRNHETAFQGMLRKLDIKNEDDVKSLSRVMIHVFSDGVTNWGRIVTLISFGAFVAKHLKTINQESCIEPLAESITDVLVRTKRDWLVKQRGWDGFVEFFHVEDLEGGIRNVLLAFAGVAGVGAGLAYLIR
Mcl-1 Bim block: inhibitors of Bim peptide binding to Mcl-1, primary screen, biochemical, bead-based flow cytometry, multiplex. Induced myeloid leukemia cell differentiation protein Mcl-1 (Homo sapiens), Q07820. Bim peptide-Mcl-1 binding. inhibition, % at 10 µM. 190,000 tested, 0.1% active. AID 1009, 2008; in the data active = inhibition above about 40%;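 also: 0% = no compound tracer wells and 100% = peptide blocker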
Pemphigus Ab inh: inhibitors of pemphigus antibody binding to DSG3, primary screen, biochemical, bead-based, flow cytometry, scFv-GFP. Desmoglein-3 (Homo sapiens), P32926. DSG3-coupled beads, scFv-anti-DSG3-GFP binding; active compounds read low. binding (percent of control), % at 10 µM. 310,000 tested, 0.48% active. AID 588358, 2011;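 active = binding more than 3 SD below its plate's average and above zero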;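 also: hits lower antibody fragment binding to DSG3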
T cell HTS: modulators of CD8 T cell-vesicle binding, primary screen, mouse 2C CD8+ T cells, flow cytometry | 2C CD8+ T cell-vesicle binding; active compounds read low | response (vesicle binding), % at 7 µM | 330,000 tested, 0.068% active | AID 2052, 2009;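 active = response, share of CD8 T cells binding vesicles, and their 90th percentile fluorescence all below set limits, cut at about 80% in these data, passing the limit was not always enough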;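 also: values below 100% mean blocked vesicle binding to the CD8+ T cells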
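Test system: purified 2C TCR transgenic mouse naive CD8+ T cells. Probe or stimulus: QL9-peptide-loaded Drosophila micro-vesicles bearing Ld, ICAM-1 and B7-1. Incubation: binding step 1.5 h, 37 °C, antibody labelling 20 min, ice. Measured by: flow cytometry of vesicle-bound cells.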
Mcl1-Noxa inh: Mcl-1/Noxa binding inhibitors, primary screen, biochemical, TR-FRET, 1536-well; 220,000 tested, 1.5% active; inhibition, % at 21.7 µM; TR-FRET Mcl-1/Noxa peptide binding, 2 h; Induced myeloid leukemia cell differentiation protein Mcl-1 (Homo sapiens), Q07820;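 active = compounds that cut the protein-peptide binding signal by more than 50% relative to plate controls in a single-dose test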;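 also: His-tagged Mcl-1 with rhodamine Noxa BH3 peptide and terbium anti-His antibody; 0% = Mcl-1 plus Noxa peptide wells and 100% = peptide-only wells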
MCL1-BIM inh: inhibitors of MCL1 binding to BIM-BH3, primary screen, biochemical, fluorescence polarization. Induced myeloid leukemia cell differentiation protein Mcl-1 (Homo sapiens), Q07820. GST-MCL1 / FITC-Bim-BH3 fluorescence polarization. inhibition, % at 10.9 µM. 320,000 tested, 0.68% active. AID 2057, 2009;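 active = inhibition above the mean inhibition of all tested compounds plus 3 SD, set per campaign, cut at about 40% in these data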;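 also: 0% = DMSO wells and 100% = unlabeled Bim-BH3 peptide control; higher means more loss of mP so more displacement of Bim peptide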
Bcl-xL conf: Bcl-xL inhibitors blocking Bim BH3 binding, confirmation, counter-screen for MCL1 inhibitor project, biochemical, fluorescence polarization; shares compounds with MCL1-BIM inh; GST-Bcl-xL / FITC-Bim BH3 peptide FP binding; 1,700 tested, 54% active; inhibition, % at 10.9 µM;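 active = inhibition above a cutoff equal to the mean inhibition of all tested compounds plus 3 SD, cut at about 30% in these data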;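 also: 0% = DMSO wells and 100% = unlabeled Bim BH3 control peptide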
Target sequence (Q07817 whole entry, looked up): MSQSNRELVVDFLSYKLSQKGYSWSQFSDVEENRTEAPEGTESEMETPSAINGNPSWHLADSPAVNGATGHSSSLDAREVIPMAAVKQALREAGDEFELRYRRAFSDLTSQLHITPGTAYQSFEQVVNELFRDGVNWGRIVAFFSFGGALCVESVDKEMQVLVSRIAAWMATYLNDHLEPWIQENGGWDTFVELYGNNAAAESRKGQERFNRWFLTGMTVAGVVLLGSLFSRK
MCL1 BIM confirm: inhibitors of MCL1 binding to BIM-BH3, confirmation, biochemical, fluorescence polarization, triplicate; inhibition, % at 10.9 µM; GST-MCL1 / FITC-Bim-BH3 fluorescence polarization; shares compounds with MCL1-BIM inh; 1,700 tested, 61% active;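 active = inhibition above the average of all tested compounds plus 3 SD, cut at about 40% in these data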;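 also: 0% = DMSO wells and 100% = unlabeled Bim-BH3 control peptide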
* = called active by the depositor; i = inactive; ? = inconclusive; / = no result shown; + = active, no number.

SMILES	Mcl1-Bid inh	Mcl-1 Bim block	Pemphigus Ab inh	T cell HTS	Mcl1-Noxa inh	MCL1-BIM inh	Bcl-xL conf	MCL1 BIM confirm
NN1C(=O)/C(=C\c2ccco2)SC1=S	-39.1	/	106.7	594.2	19.7	54.5*	16.2	34.8
CCCC1=NN2C(=N)/C(=C\c3ccc(SCc4ccco4)o3)C(=O)N=C2S1	49.0	2.0	99.8	429.7	83.6*	79.7*	6.7	26.2
c1ccc(N2CCN(c3nc4ccccc4n4nnnc34)CC2)cc1	-47.5	0.0	109.1	182.5	8.3	58.5*	37.5*	37.8
Cc1ccc([C@H]2C[C@@H](n3cc(-c4ccc(F)cc4)nn3)[C@H](O)CN2C(=O)C2CCCCC2)cc1	/	/	113.6	/	/	/	/	/
O=C(CN1C(=O)/C(=C/c2ccco2)SC1=S)NC1CCS(=O)(=O)C1 (stereo not given)	/	/	-6.6*	201.7	/	63.6*	19.9	31.2
O=C1COc2ccc(C(=O)COC(=O)/C=C/c3ccc(Br)o3)cc2N1	/	/	92.4	148.0	/	72.9*	4.2	50.7*
CCCCc1ccc(NC(=O)Nc2cnccn2)cc1	/	/	109.0	138.8	/	-1.1	/	/
O=C1c2ccccc2-c2onc3ccc(NCc4ccco4)c1c23	56.9*	35.0	57.7*	157.2	9.4	199.3*	162.0*	188.0*
COc1ccccc1C(=O)NNC(=O)C1CC=CCC1 (stereo not given)	/	/	101.6	i	/	-2.8	/	/
N#CC1=C(N)SC(N)=C(C#N)C1c1ccoc1	-28.2	-4.0	/	409.9	41.0	80.4*	4.0	-3.6
CN1OC[C@@H]2CN(S(=O)(=O)c3cccc4ccccc34)[C@H](c3ccc(-c4cccnc4)cc3)C[C@@H]21	/	/	94.8	/	/	/	/	/
CC(C)CNC(=O)C1Nc2ccccc2C2C=CCC12 (stereo not given)	/	/	96.6	993.6	/	30.5	/	/
O=C(/C=C/c1ccco1)NC(=S)Nc1ccc(C(=O)O)cc1	/	/	97.0	637.3	/	66.7*	25.9	38.9
NC(CO)C(=O)NNCc1ccc(O)c(O)c1O (stereo not given)	5.7	0.0	88.7	79.2	101.4*	71.8*	36.7*	60.7*
S=C(Nc1ccc2nc(-c3ccccn3)c(-c3ccccn3)nc2c1)N1CCOCC1	-53.0	2.0	87.7	152.4	13.6	86.6*	31.0*	36.9
CC(OC(=O)COc1ccccc1Cc1ccccc1)C(=O)N(C)c1ccccc1 (stereo not given)	/	/	101.3	347.4	/	-4.0	/	/
O=C(c1ccco1)N1CCN(C2=NS(=O)(=O)c3ccccc32)CC1	-17.3	0.0	105.8	430.6	12.4	-1.9	/	/
O=C(CN1C(=O)/C(=C2\SC(=S)N(CCS(=O)(=O)O)C2=O)c2ccccc21)Nc1cccc(Br)c1	/	/	44.7*	424.9	/	102.7*	25.6	94.4*
N#Cc1c(SCC(=O)Nc2nccs2)sc2c(O)cc(=O)[nH]c12	/	/	100.9	211.8	/	49.6*	15.4	14.4
CCOC(=O)c1ccc(OCCOc2ccccc2C)cc1	/	/	108.5	465.4	/	10.0	/	/
O=C(O)C(c1ccccc1)N1C(=O)c2ccccc2C1=O (stereo not given)	/	/	119.8	179.2	/	-4.5	/	/
C=CCN(c1ccccc1OC)S(=O)(=O)c1cccc(C(=O)NCc2cccs2)c1	/	/	85.6	/	/	/	/	/
COc1ccc(CN(C)CC(=O)Nc2ccccc2C(=O)NC2CC2)cc1OC	/	/	?	245.4	/	4.3	/	/
COc1ccc2[nH]c(C)c(CCN(Cc3cccs3)C(=S)Nc3cccc(F)c3)c2c1	-40.4	1.0	97.7	607.4	2.0	62.7*	21.7	21.3
O=C(COc1cccc2cccnc12)N/N=C/c1ccccc1O	-8.4	/	92.8	106.5	-3.1	-20.9	/	/
SMILES	Mcl1-Bid inh	Mcl-1 Bim block	Pemphigus Ab inh	T cell HTS	Mcl1-Noxa inh	MCL1-BIM inh	Bcl-xL conf	MCL1 BIM confirm
CC1=CC2=C(OC1N(C)C)c1cccc3cccc(c13)C2=O (stereo not given)	-4.9	4.0	100.9	295.7	13.3	142.9*	35.6*	38.6
O=C(CNC(=O)c1ccncc1)N/N=C/c1ccccn1	-10.0	-3.0	84.0	325.0	11.0	16.7	/	/
COc1ccc(OC)c(/C=N/N(C)c2ccccc2)c1	-25.2	1.0	99.1	217.2	18.3	-5.5	/	/
O=C(CN1CCN(S(=O)(=O)c2ccc(Br)cc2)CC1)c1ccc(O)c(O)c1	/	/	100.4	264.9	/	17.1	/	/
CC(=O)Nc1ccc(Nc2c3c4c(cccc4n(C)c2=O)C(=O)c2ccccc2-3)cc1	3.0	-2.0	84.0	118.2	22.9	+	181.4*	+
Cc1cccc(N2CCN(C(=O)COc3ccc4c(C)cc(=O)oc4c3C)CC2)c1C	/	/	/	840.1	/	3.5	/	/
Cc1ccc(OCC(=O)Nc2ccc(N3CCN(S(C)(=O)=O)CC3)cc2)c(C)c1	2.7	1.0	112.5	579.3	26.1	-1.7	/	/
Nc1cccc(C(=O)OCC(=O)Nc2cccc3c2C(=O)c2ccccc2C3=O)c1	77.4*	-2.0	95.8	287.7	64.1*	118.5*	107.1*	146.2*
O=C(CN1CCCCC1)Nc1ccc(S(=O)(=O)N2CCCCCC2)cc1	-11.1	0.0	102.0	445.0	-3.1	9.0	/	/
C=CCc1ccc(OCCCCN2CCC(C)CC2)c(OC)c1	39.3	-10.0	105.9	189.5	6.6	-2.4	/	/
N#CC(C(=O)Nc1ccccc1)=C1CCCCC1	-0.7	-2.0	91.0	379.9	3.5	7.2	/	/
CCN(CC)C(=O)C1=C(C)NC(=O)NC1c1ccccc1F (stereo not given)	-17.6	0.0	/	265.1	7.8	66.3*	22.6	27.0
O=C(Cc1cccc(NC(=O)C2CCCN(C(=O)C3CCC3)C2)c1)Nc1cccc(C(=O)N2CCOCC2)c1 (stereo not given)	/	/	98.4	/	/	/	/	/

Screens from PubChem.
